Laboratory results published in ChEMBL document CHEMBL6071141, “In vitro and in vivo evaluation of Bombesin-MMAE conjugates for targeted tumour therapy” (Eur J Med Chem, 2024).
Active and inactive are the calls of the source. No cut-off for these calls is given here. Numbered stars: 1 amine (or outer) side, 2 acyl side, 3 side chain; on linkers, the order of the positions; unused ones are H or OH. Bridge positions count the residues as written; N and C are the ends. Square brackets hold non-standard residues; d marks the D form. Peptide text beside a SMILES is read from it. I, II: the chains in the order shown. * marks the point of attachment. Hexanoyl(6-succinimido-3yl) = O=C1CC([*:1])C(=O)N1CCCCCC(=O)[*:2]; Dolaproine = CO[C@@H]([C@@H]1CCCN1)[C@@H](C)C(=O)O; X2 = O=C([C@H](CC1=CSC2C=CC=CC12)N[*:1])[*:2]; Dil = CC[C@H](C)[C@H](NC)[C@@H](CC(=O)O)OC; PABC = O=C(OCc1ccc(N[*:1])cc1)[*:2]; X3 = C[C@@H](N*)[C@@H](O)c1ccccc1; Cit = NC(=O)NCCC[C@H](N)C(=O)O; PEG4 = NCCOCCOCCOCCOCCC(=O)O; NMeV = CN[C@H](C(=O)O)C(C)C; Nle = CCCC[C@H](N)C(=O)O

Tests used:
PC-3 [1] = experiment: Antitumor activity against human PC-3 cells xenografted with mouse assessed as median survival days at 1 mg/kg, ip (reference value: 33 days)
[2] = Cytotoxicity against human PC-3 cells assessed as inhibition of cell growth incubated for 72 hrs and followed by treated with compound continued incubation for further 72 hrs (double treatment) after retreatment of compound by CellTiter 96 aqueous assay; type: toxicity, cell-based
Procedure, shortened: (§1)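 PC-3 or MDA-MB-231 cells were treated the day after seeding with serial dilutions, from 2000 nM for conjugates and 100 nM for MMAE, for 72 h. Then the assay was stopped, or run 72 h more after a medium change (single) or re-treatment (double). Controls got 0.05 % DMSO. Read-out was MTS absorbance at 490 nm after 90 min. IC50 by non-linear regression; ≥2 experiments, triplicates.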

[3] = Biodistribution in mouse xenografted with human PC-3 cells assessed as tumour environment incubated for 24 hrs by LC-HRMS; type: ADME, organism-based, Neoplasm; conditions: in vivo
Procedure, shortened: (§2)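 Mice bearing PC-3 xenografts received a single 2 mg/kg i.p. dose. Blood, tumour, liver, kidneys, heart, lungs and pancreas were collected at 1, 6 and 24 h and pooled per group. Tissues were homogenised in water (1:2 w/v) and centrifuged. Released MMAE was measured by LC-HRMS and expressed as %ID/g (n = 3).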

[4] = Biodistribution in mouse pancreas xenografted with human PC-3 cells by LC-HRMS relative to control; type: ADME, organism-based; conditions: in vivo
[5] = Biodistribution in liver of mouse xenografted with human PC-3 cells incubated for 24 hrs by LC-HRMS; type: ADME, organism-based; conditions: in vivo
Procedure, shortened: (§3)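 Mice bearing s.c. PC-3 tumours given a single i.p. dose of 2 mg/kg; 3 mice per time point, sampled at 1, 6 and 24 h. Blood, tumour, liver, kidneys, heart, lungs and pancreas pooled per group and homogenised in water (1:2 w/v); supernatants analysed for MMAE by LC-HRMS; expressed as %ID/g.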

[6] = Cytotoxicity against human PC-3 cells assessed as inhibition of cell growth incubated for 72 hrs by CellTiter 96 aqueous assay; type: toxicity, cell-based
Procedure, shortened: as §1

[7] = Cytotoxicity against human cells MDA-MB-231 assessed as inhibition of cell growth incubated for 72 hrs by CellTiter 96 aqueous assay; type: toxicity, cell-based; conditions: MDA-MB-231 cells
Procedure, shortened: as §1

[8] = Biodistribution in kidney mouse xenografted with human PC-3 cells incubated for 24 hrs by LC-HRMS; type: ADME, organism-based; conditions: in vivo
Procedure, shortened: as §3

PC-3 [9] = experiment: Antitumor activity against human PC-3 cells xenografted in mouse assessed as median survival day at 1 mg/kg, ip administration for 33 days; type: functional; conditions: time 33 day
[10] = Cytotoxicity against human MDA-MB-231 cells assessed as inhibition of cell growth incubated for 72 hrs and followed by treated with compound continued incubation for further 72 hrs (double treatment) after retreatment of compound by CellTiter 96 aqueous assay; type: toxicity, cell-based
Procedure, shortened: as §1

[11] = Cytotoxicity against human MDA-MB-231 cells assessed as inhibition of cell growth incubated with compound for 72 hrs followed by further incubated for 72 hrs (single treatment) by CellTiter 96 aqueous assay; type: toxicity, cell-based
Procedure, shortened: as §1

PC-3 [12] = experiment: Antitumor activity against human PC-3 cells xenografted in mouse assessed as reduction in tumour volume relative to control; type: functional; parameters: scale not given: the % may be the effect or the level left
Procedure, shortened: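 Acute study in mice bearing subcutaneous PC-3 tumours. Single i.p. dose (0.1 mL) 9 days after inoculation, at a mean tumour volume of 62 mm³. Eight per group, randomized. Conjugates at 2 mg/kg MMAE-content, free MMAE at 1 mg/kg, in 5 % DMSO in water; solvent controls. Calliper volume V = ab²×π/6. Sacrifice at 20 % weight loss or 2000 mm³.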

[13] = Biodistribution in mouse pancreas xenografted with human PC-3 cells assessed as parent compound by LC-HRMS; type: ADME, organism-based; conditions: in vivo
Procedure, shortened: as §3

[14] = Cytotoxicity against human PC-3 cells assessed as inhibition of cell growth incubated with compound for 72 hrs followed by further incubated for 72 hrs (single treatment) by CellTiter 96 aqueous assay; type: toxicity, cell-based
Procedure, shortened: as §1

[15] = Drug uptake in mouse lungs at ip administration xenografted with human PC-3 cells measured upto 24 hrs by LC-HRMS; type: ADME, organism-based, Lung; conditions: in vivo
Procedure, shortened: as §2

[16] = target: T1, Gastrin-releasing peptide receptor (Homo sapiens, UniProt P30550); experiment: Displacement of 125 I- [Tyr4] from bombesin receptor 2 in human PC-3 cells assessed as inhibition by radioligand displacement assay; type: cell-based
Procedure, shortened: (§4)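 Competition binding on membrane preparations from PC-3 or MDA-MB-231 cells against ¹²⁵I-[Tyr⁴]-bombesin, with conjugates at 10 μM–10 pM. IC50 was taken as the concentration giving 50 % inhibition of tracer binding.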

[17] = Drug uptake in mouse heart at ip administration xenografted with human PC-3 cells measured upto 24 hrs by LC-HRMS; type: ADME, organism-based; conditions: in vivo
Procedure, shortened: as §2

[18] = Drug uptake in mouse kidney at ip administration xenografted with human PC-3 cells measured upto 24 hrs by LC-HRMS; type: ADME, organism-based; conditions: in vivo
Procedure, shortened: as §2

[19] = Drug uptake in mouse pancreas at ip administration xenografted with human PC-3 cells measured upto 24 hrs by LC-HRMS; type: ADME, organism-based; conditions: in vivo
Procedure, shortened: as §2

[20] = Drug uptake in mouse blood at ip administration xenografted with human PC-3 cells measured upto 24 hrs by LC-HRMS; type: ADME, organism-based; conditions: in vivo
Procedure, shortened: as §2

[21] = target: T1, Gastrin-releasing peptide receptor; experiment: Displacement of 125 I- [Tyr4] from bombesin receptor 2 in human MDA-MB-231 cells assessed as inhibition by radioligand displacement assay; type: cell-based
Procedure, shortened: as §4

[22] = Drug uptake in mouse liver at ip administration xenografted with human PC-3 cells measured upto 24 hrs by LC-HRMS; type: ADME, organism-based; conditions: in vivo
Procedure, shortened: as §2

[23] = Toxicity in mouse xenografted with human PC-3 cells assessed as body weight loss at 1 mg/kg, ip administered relative to control; type: organism-based; conditions: in vivo, 2 mg/kg, in the assay text read “2 mg/kg” for “1 mg/kg”
Procedure, shortened: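 Toxicity in mice bearing subcutaneous PC-3 tumours after a single i.p. dose 9 days post-inoculation. Free drug at 1 mg/kg, conjugates at 2 mg/kg MMAE-content, in 5 % DMSO in water; solvent controls; eight per group. Body weight followed periodically. Endpoint at 20 % weight loss; behaviour (activity, coat, stool, paleness) also scored.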

PC-3 [24] = experiment: Antitumor activity against human PC-3 cells xenografted with mouse assessed as median survival days at 2 mg/kg, ip (reference value: 33 days)
PC-3 [25] = experiment: Antitumor activity against human PC-3 cells xenografted in mouse assessed as reduction in tumour size at 0.5 mg/kg, ip administered upto 23 days relative to control; type: functional; parameters: scale not given: the % may be the effect or the level left; conditions: time <= 23 day
Procedure, shortened: (§5)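 Chronic study in mice bearing subcutaneous PC-3 tumours. Dosing began 8 days after cell inoculation, at a mean tumour volume of 93 mm³. Seven per group, randomized. Four i.p. doses (0.1 mL) on days 8, 11, 16 and 23 of 0.5 mg/kg MMAE-content, in 5 % DMSO in water for injection; controls got solvent. Tumour volume by calliper, V = ab²×π/6.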

PC-3 [26] = experiment: Antitumor activity against human PC-3 cells xenografted in mouse assessed as reduction in tumour weight at 0.5 mg/kg, ip administered upto 23 days relative to control; type: functional; parameters: scale not given: the % may be the effect or the level left; conditions: time <= 23 day
PC-3 [27] = experiment: Antitumor activity against human PC-3 cells xenografted in mouse assessed as inhibition in tumour growth at 0.5 mg/kg, ip administered upto 23 days; type: functional, organism-based; conditions: time <= 23.0 day
Procedure, shortened: as §5

[28] = Toxicity in mouse xenografted with human PC-3 cells assessed as effect on liver 0.5 mg/kg, ip administered upto 23 days; conditions: in vivo, 552 h
[29] = Toxicity in mouse xenografted with human PC-3 cells assessed as change in body weight at 0.2 mg/kg, ip administered upto 23 days; type: organism-based; conditions: in vivo, 0.5 mg/kg, 552 h, in the assay text read “0.5 mg/kg” for “0.2 mg/kg”
Procedure, shortened: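 Chronic dosing in mice bearing PC-3 xenografts. Free MMAE at 0.2 mg/kg (conjugates at 0.5 mg/kg MMAE-content), i.p. in 5 % DMSO in water on days 8, 11, 16 and 23 after inoculation. Seven per group; solvent controls. Body weight measured at the start and at periodic intervals.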

T1 sequence (P30550 whole entry): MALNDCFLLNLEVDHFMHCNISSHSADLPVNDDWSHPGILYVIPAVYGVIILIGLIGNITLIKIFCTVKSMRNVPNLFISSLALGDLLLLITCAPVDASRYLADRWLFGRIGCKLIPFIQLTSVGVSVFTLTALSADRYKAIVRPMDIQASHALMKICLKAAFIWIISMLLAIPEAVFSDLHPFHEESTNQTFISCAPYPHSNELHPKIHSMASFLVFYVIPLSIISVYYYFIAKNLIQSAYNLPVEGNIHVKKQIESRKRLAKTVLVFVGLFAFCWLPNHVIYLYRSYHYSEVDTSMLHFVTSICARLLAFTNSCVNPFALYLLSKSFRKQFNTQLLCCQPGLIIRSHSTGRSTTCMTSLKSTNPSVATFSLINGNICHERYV

Row | Structure (SMILES) | IC50 at 144 h [2] [nM] | Drug uptake [3] | IC50 at 72 h [6] [nM] | IC50 at 72 h [7] [nM] | IC50 at 144 h [10] [nM] | IC50 at 144 h [11] [nM] | Activity (PC-3 [12]) [%] | IC50 at 144 h [14] [nM] | IC50 [16] [nM] | IC50 [21] [nM] | further results
1 | CC[C@H](C)[C@@H]([C@@H](CC(=O)N1CCC[C@H]1[C@H](OC)[C@@H](C)C(=O)N[C@H](C)[C@@H](O)c1ccccc1)OC)N(C)C(=O)[C@@H](NC(=O)[C@@H](NC)C(C)C)C(C)C (H-[NMeV]V[Dil][Dolaproine]-X3) | 0.3 | Active | 3.4 | 10.1 | 0.2 | 0.2 | 15.9 | 0.4 | – | – | Survival (PC-3 [1]): 24.5 days; Drug uptake [4]: 3.55%; Drug uptake [5]: Active; Drug uptake [8]: Active; Survival (PC-3 [9]): 24.5 days; Drug uptake [13]: 10.1%
2 | CCCC[C@H](NC(=O)[C@H](CC(C)C)NC(=O)[C@H](Cc1c[nH]cn1)NC(=O)CNC(=O)[C@@H](NC(=O)[C@H](C)NC(=O)[C@H](CC1=CSC2C=CC=CC12)NC(=O)[C@H](CCC(N)=O)NC(=O)[C@H](CC(N)=O)NC(=O)CCOCCOCCOCCOCCNC(=O)[C@H](CSC1CC(=O)N(CCCCCC(=O)N[C@@H](CCC(=O)O)C(=O)N[C@H](C(=O)N[C@@H](CCCNC(N)=O)C(=O)Nc2ccc(COC(=O)N(C)[C@H](C(=O)N[C@H](C(=O)N(C)[C@@H]([C@@H](C)CC)[C@@H](CC(=O)N3CCC[C@H]3[C@H](OC)[C@@H](C)C(=O)N[C@H](C)[C@@H](O)c3ccccc3)OC)C(C)C)C(C)C)cc2)C(C)C)C1=O)NC(C)=O)C(C)C)C(N)=O (stereo not given in full) (I: Ac-C[PEG4]NQ[X2]AVGHL[Nle]-NH2 / II: EV[Cit][PABC][NMeV]V[Dil][Dolaproine]-X3; linker I:1-II:N via Hexanoyl(6-succinimido-3yl)) | 11.8 | – | 53.9 | 501 | 46.4 | 48.7 | – | 15.6 | 93.6 | 106 | Drug uptake [15]: Not Active; Drug uptake [17]: Not Active; Drug uptake [18]: Not Active; Drug uptake [19]: Not Active; Drug uptake [20]: Not Active; Drug uptake [22]: Not Active
3 | CC[C@H](C)[C@@H]([C@@H](CC(=O)N1CCC[C@H]1[C@H](OC)[C@@H](C)C(=O)N[C@H](C)[C@@H](O)c1ccccc1)OC)N(C)C(=O)[C@@H](NC(=O)[C@H](C(C)C)N(C)C(=O)OCc1ccc(NC(=O)[C@H](CCCNC(N)=O)NC(=O)[C@@H](NC(=O)[C@H](CCC(=O)O)NC(=O)CCCCCN2C(=O)CC(SC[C@H](NC(C)=O)C(=O)NCCOCCOCCOCCOCCC(=O)N[C@H](Cc3ccccc3)C(=O)N[C@@H](CCC(N)=O)C(=O)N[C@@H](CC3=CSC4C=CC=CC34)C(=O)N[C@@H](C)C(=O)N[C@H](C(=O)NCC(=O)N[C@@H](Cc3c[nH]cn3)C(=O)N[C@@H](CC(C)C)[C@@H](O)CC(=O)N[C@@H](CC(C)C)C(N)=O)C(C)C)C2=O)C(C)C)cc1)C(C)C (stereo not given in full) | 4 | Active | 29.3 | 299 | 39.9 | 41 | 34.2 | 6 | 58.2 | 70.4 | Activity [23]: < 20%; Survival (PC-3 [24]): 42 days; Activity (PC-3 [25]): 48%; Activity (PC-3 [26]): 26%; Activity (PC-3 [27]): Active; Activity [28]: Non-Toxic; Activity [29]: Toxic
